Experimental data from different studies.
Compare with care: the assays were run in different laboratories.
Target: Mitogen-activated protein kinase kinase kinase 1 (MAP3K1, Homo sapiens, UniProt Q13233)

Structure (SMILES)	assay	setting	remaining binding
CNC(=O)Nc1ccc2c(c1)CC[C@@]21OC(=O)N(CC(=O)N(Cc2ccc(F)cc2)[C@@H](C)C(F)(F)F)C1=O	cell-free assay, competition with immobilised ligand	1 µM	68%
COc1cnc(Nc2cccc(S(N)(=O)=O)c2)nc1N1CCN(c2ccccc2)C(=O)C1	binding, competition with immobilised ligand	1 µM	96%
CCCOc1ccc([C@@H]2[C@@H](C(=O)O)[C@H](c3ccc4c(c3)OCO4)CN2CC(=O)Nc2c(CC)cccc2CC)cc1	cell-free assay, competition with immobilised ligand	1 µM	80%
COc1ncc2cc3ccccc3nc2c1C#N	cell-free assay, competition with immobilised ligand	5 µM	99%
FC(F)(F)Oc1cccc(-c2cnc3ccc(-c4ccncc4)nn23)c1	cell-free assay, competition with immobilised ligand	5 µM	80%
Nc1ncc2c(n1)-c1c([nH]c3ccc(C#CC4CC4)cc13)CCCC2	binding, competition with immobilised ligand	1 µM	97%
O=C(Nc1c[nH]nc1C(=O)NC1CCNCC1)c1cc(F)cc(F)c1	binding, competition with immobilised ligand	1 µM	84%
C[C@H](NC(=O)c1cnc2n1[C@](C)(Cc1ccc(C#N)cc1)C(=O)N2c1cc(Cl)c(F)c(Cl)c1)C(=O)NC1(c2ccccn2)CC1	cell-free assay, competition with immobilised ligand	1 µM	100%
C=CC(=O)N1CCC(C(=O)NCC(=O)N2CCN(c3nc(-c4cnc(N)nc4C(F)F)nc(N4CCOCC4)n3)CC2)CC1	binding, competition with immobilised ligand	1 µM	93%
O=C(N1CCS(=O)(=O)CC1)N1C[C@H](c2ccc(OC(F)(F)F)cc2)C[C@H](c2nc(C3CC3)no2)C1	cell-free assay, competition with immobilised ligand	1 µM	100%
CN(c1nccc(-c2cnn3ncccc23)n1)C1CC1	binding	1 µM	81%
CO[C@@H](C)c1c(Nc2ccc([C@H](N(C)C(=O)C3CCS(=O)(=O)CC3)C(F)(F)F)cc2)cnc2cc(Cl)nn12	cell-free assay, competition with immobilised ligand	1 µM	100%
C[C@@H]1CCN(c2nccc(-c3cnn4ncccc34)n2)C1	binding	1 µM	85%
Cc1cnc(Nc2ccc(C(=O)N3CCC(N4CCCC4)CC3)cc2)nc1-c1cc2ccccc2s1	binding, competition with immobilised ligand	1 µM	70%
CN(C)c1ncc(F)c(-c2cnn3ncccc23)n1	binding	1 µM	80%
CSc1cccnc1N1CCN(Cc2nc3ccccc3[nH]2)CC1	cell-free assay, competition with immobilised ligand	1 µM	70%
F[C@@H]1CCN(c2nccc(-c3cnn4ncccc34)n2)C1	binding	1 µM	100%
O=C(c1ccc(Nc2ncc(Cl)c(-c3ccc(Cl)s3)n2)cc1)N1CCC(N2CCCC2)CC1	binding, competition with immobilised ligand	1 µM	90%
CN(CCCC(F)(F)F)c1nccc(-c2cnn3ncccc23)n1	binding	1 µM	75%
CNC(=O)Nc1ccc2c(c1)[C@@]1(CC2)OC(=O)N(CC(=O)N(Cc2ccc(F)cc2)[C@@H](C)C(F)(F)F)C1=O	cell-free assay, competition with immobilised ligand	1 µM	95%
N[C@@H]1CCN(c2nccc(-c3cnn4ncccc34)n2)C1	binding	1 µM	97%
O=C(c1ccc(Nc2nccc(-c3cc4ccccc4s3)n2)cc1)N1CCC(N2CCCC2)CC1	binding, competition with immobilised ligand	1 µM	98%
